ChEMBL document CHEMBL4177702, “Design and synthesis of aminoester heterodimers containing flavone or chromone moieties as modulators of P-glycoprotein-based multidrug resistance (MDR)” (Bioorg Med Chem, 2018)
Calls of active or inactive are those of the source. No cut-off for these calls is given here.

What was measured:
Format in all cases: cell-based
[1] = organism: Homo sapiens; experiment: Inhibition of P-gp in human K562/Dox cells assessed as nuclear accumulation of pirarubicin at 10^-5 M by spectrofluorometric assay relative to control
[2] = (§1) Inhibition of P-gp in human K562/Dox cells assessed as increase in nuclear accumulation of pirarubicin by spectrofluorometric assay; details: read-out: I50
[3] = test system: K562; experiment: Cytotoxicity against human K562 cells assessed as reduction in cell viability at 1 to 3 uM after 72 hrs by MTT assay; details: k562, 72 h
Method in brief: (§2)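 Exponentially growing cells (3×10^5 cells/mL) seeded at 10^4 cells/well and exposed to compound at 1.0 and 3.0 μM (diluted from 10^-2 M DMSO stocks in complete medium) for 72 h at 37 °C, 5% CO2. MTT added for 3 h, formazan dissolved in acidified isopropanol, absorbance at 570 nm. Toxicity expressed as proliferation relative to untreated control (100%).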

[4] = Cytotoxicity against human K562/Dox cells assessed as reduction in cell viability at 1 to 3 uM after 72 hrs by MTT assay; method in brief: as §2
[5] = organism: Homo sapiens; experiment: as §1

IC50 [2] [nM] | Structure (SMILES) | Efficacy [1] [%] | also measured
 | COc1cc(/C=C/C(=O)OCCCN(C)CCCOC(=O)c2cc(=O)c3c(O)cccc3o2)cc(OC)c1OC | 4 to 30 | 
 | COc1cc(OC)c2c(=O)cc(C(=O)OCCCN(C)CCCOC(=O)/C=C/c3cc(OC)c(OC)c(OC)c3)oc2c1 | 4 to 30 | 
960 | COc1cc(/C=C/C(=O)OCCCCCN(C)CCCCCOC(=O)COc2ccc(-c3cc(=O)c4c(O)cc(O)cc4o3)cc2)cc(OC)c1OC |  | 
1320 | COc1cc(/C=C/C(=O)OCCCCCNCCCCCOC(=O)COc2ccc(-c3cc(=O)c4ccccc4o3)cc2)cc(OC)c1OC |  | 
350 | COc1cc(/C=C/C(=O)OCCCCCN(C)CCCCCOC(=O)c2cc(=O)c3c(O)cccc3o2)cc(OC)c1OC |  | 
1320 | COc1cc(OC)c2c(=O)cc(C(=O)OCCCCCN(C)CCCCCOC(=O)/C=C/c3cc(OC)c(OC)c(OC)c3)oc2c1 |  | 
 | COc1cc(/C=C/C(=O)OCCCN(C)CCCOC(=O)c2cc(=O)c3c(OC)cccc3o2)cc(OC)c1OC | 4 to 30 | 
1230 | COc1cc(/C=C/C(=O)OCCOCCN(C)CCOCCOC(=O)COc2ccc(-c3cc(=O)c4ccccc4o3)cc2)cc(OC)c1OC |  | Activity [3]: Non-Toxic; Activity [4]: Non-Toxic
 | COc1cc(/C=C/C(=O)OCCOCCNCCOCCOC(=O)COc2ccc(-c3cc(=O)c4ccccc4o3)cc2)cc(OC)c1OC |  | Activity [3]: Non-Toxic; Activity [4]: Non-Toxic
3500 | COc1cc(/C=C/C(=O)OCCCCCN(C)CCCCCOC(=O)c2cc(=O)c3c(OC)cccc3o2)cc(OC)c1OC |  | 
 | COc1cc(/C=C/C(=O)OCCCN(C)CCCOC(=O)COc2ccc(-c3cc(=O)c4c(O)cc(O)cc4o3)cc2)cc(OC)c1OC | 4 to 30 | 
 | COc1cc(/C=C/C(=O)OCCOCCN(C)CCOCCOC(=O)c2cc(=O)c3c(O)cc(O)cc3o2)cc(OC)c1OC |  | I50 [5]: inactive
2430 | COc1cc(/C=C/C(=O)OCCCCCN(C)CCCCCOC(=O)c2cc(=O)c3c(O)cc(O)cc3o2)cc(OC)c1OC |  | 
 | COc1cc(/C=C/C(=O)OCCCN(C)CCCOC(=O)c2cc(=O)c3c(O)cc(O)cc3o2)cc(OC)c1OC | 4 to 30 | Activity [3]: Non-Toxic; Activity [4]: Non-Toxic
430 | COc1cc(/C=C/C(=O)OCCCCCN(CCCCCOC(=O)COc2ccc(-c3cc(=O)c4ccccc4o3)cc2)Cc2ccccc2)cc(OC)c1OC |  | 
340 | COc1cc(/C=C/C(=O)OCCCCCN(C)CCCCCOC(=O)COc2ccc(-c3cc(=O)c4ccccc4o3)cc2)cc(OC)c1OC |  | Activity [3]: Non-Toxic; Activity [4]: Non-Toxic
